# Measured values as given in ChEMBL document CHEMBL5653617, “Inhibition of BRD4 attenuates tumor cell self-renewal and suppresses stem cell signaling in MYC driven medulloblastoma” (Oncotarget, 2014).
# The source made the active and inactive calls.
# How the values were obtained:
# Daoy [1] = experiment: Induction of senescence in human Daoy cells assessed as increase in p16 mRNA expression at 300 nM by RT-qPCR analysis; type: functional, cell-based
# Summary of the method: (§1)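 Cells treated with 300 nM drug or DMSO. p16, p21 and p27 mRNA measured by TaqMan qPCR with ΔΔCt quantitation, in triplicate.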
# [2] = target: Bromodomain-containing protein 4 (Homo sapiens) (UniProt O60885); settings: D425 Med, dose 300.0 nM
# Daoy [3] = experiment: Induction of senescence in human Daoy cells assessed as increase in p21 protein expression at 300 nM by immunoblot analysis; type: functional, cell-based
# Summary of the method: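 Protein lysates prepared in RIPA buffer with protease inhibitors. Standard western blot with HRP-conjugated secondary antibodies and chemiluminescent detection.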
# [4] = target: Bromodomain-containing protein 4 (Homo sapiens) (UniProt O60885); settings: D425 Med, dose 300.0 nM; remark: listed apart in the source
# D458 Med [5] = experiment: Antiproliferative activity in human D458 Med cells assessed as inhibition of cell growth at 300 nM by flow cytometry analysis; type: functional, cell-based
# Summary of the method: (§2)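 ViaCount flow cytometric cell count. Cells seeded in medium, DMSO or drug added 24 h later, cultured a further 48 h. Cells then pelleted, washed, stained with Viacount reagent and counted on a Guava cytometer. Vehicle control DMSO.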
# Daoy [6] = experiment: In vivo inhibition of BRD4 in athymic nude mouse xenografted with human Daoy cells assessed as reduction in SOX2 protein expression in tumor at 50 mg/kg, ip measured after 5 days by immunofluorescence analysis; type: functional, organism-based; settings: time 5.0 day
# Summary of the method: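 Tumors from Daoy flank xenografts in nude mice treated 50 mg/kg i.p. or DMSO vehicle for 5 days, then sacrificed. SOX2 protein detected by immunofluorescence on tumor sections.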
# Daoy [7] = experiment: Antiproliferative activity in human Daoy cells assessed as inhibition of cell growth measured upto 120 hrs by xCELLigence system; type: functional, cell-based; settings: dose 0.1-1 µM
# Summary of the method: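 Real-time impedance growth monitoring (xCELLigence, E-Plate 96). 1000 cells/well plated, DMSO or drug at varying concentrations added 24 h later, growth recorded continuously over time.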
# Daoy [8] = experiment: Antiproliferative activity in human Daoy cells assessed as inhibition of cell growth at 300 nM by flow cytometry analysis; type: functional, cell-based; summary of the method: as §2
# Daoy [9] = experiment: Induction of cell cycle arrest in human Daoy cells assessed as accumulation of cells at G1 phase at 300 nM incubated for 48 hrs by flow cytometry analysis (reference value: 50.67 +/- 3.19%); type: functional
# Daoy [10] = experiment: Antitumor activity against human Daoy cells xenografted in athymic nude mice assessed as induction of senescence at 50 mg/kg, ip measured after 5 days by beta-galactosidase staining based analysis; type: functional, organism-based; settings: time 5.0 day
# Summary of the method: (§3)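 Daoy cells (1.0×10^7 in PBS) injected into the flank of athymic nude mice. Once tumors were palpable, drug given 50 mg/kg i.p. with DMSO as vehicle control. Animals were sacrificed after a 5-day treatment. Tumors were assessed by Ki67 IHC and by senescence-associated β-galactosidase staining.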
# [11] = target: Bromodomain-containing protein 4 (Homo sapiens) (UniProt O60885); settings: D283 Med, dose 300.0 nM
# Daoy [12] = experiment: Downregulation of CRIP1 gene expression in human Daoy cells at 300 nM by GSEA method; type: functional, cell-based
# Summary of the method: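 Daoy cells treated with DMSO or 300 nM drug. RNA extracted and hybridized to Affymetrix HG-ST2.0 arrays. Analysis in R/Bioconductor with gene set enrichment analysis. Regulated transcripts defined as p < 0.05, FDR < 0.05, fold change < 0.67 (down) or > 1.5 (up).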
# Medulloblastoma cell = experiment: Antitumor activity against patient-derived Medulloblastoma cells assessed as BrdU incorporation at 300 nM preincubated with compound for 7 days followed by BrdU addition and measured after 2 days by flow cytometry analysis (reference value: 33.3); type: functional, Homo sapiens; settings: time 9 day
# [13] = target: Bromodomain-containing protein 4 (Homo sapiens) (UniProt O60885); settings: D425 Med, dose 300.0 nM; remark: listed apart in the source
# [14] = target: Bromodomain-containing protein 4 (Homo sapiens) (UniProt O60885); settings: D283 Med, dose 300.0 nM; remark: listed apart in the source
# [15] = target: Bromodomain-containing protein 4 (Homo sapiens) (UniProt O60885); settings: D283 Med, time 24-48 hrs
# Daoy [16] = experiment: In vivo inhibition of BRD4 in athymic nude mouse xenografted with human Daoy cells assessed as reduction in SOX2 mRNA expression in tumor at 50 mg/kg, ip measured after 5 days by RT-qPCR analysis; type: functional, organism-based; settings: time 5.0 day
# Summary of the method: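 Xenograft tumors from mice dosed 50 mg/kg i.p. or DMSO vehicle, n = 3 each. SOX2 mRNA measured by TaqMan qPCR with ΔΔCt quantitation, in triplicate.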
# [17] = target: Bromodomain-containing protein 4 (Homo sapiens) (UniProt O60885); settings: Daoy, dose 100-300 nM, time 48.0 hrs
# [18] = target: Bromodomain-containing protein 4 (Homo sapiens) (UniProt O60885); settings: D458 Med, dose 300.0 nM
# Daoy [19] = experiment: Induction of cell cycle arrest in human Daoy cells assessed as G2/M phase cells at 300 nM incubated for 48 hrs by flow cytometry analysis (reference value: 33.94 +/- 1.46%); type: functional
# [20] = target: Bromodomain-containing protein 4 (Homo sapiens) (UniProt O60885); settings: UW228, dose 300.0 nM
# Daoy [21] = experiment: Induction of senescence in human Daoy cells assessed as increase in p27 mRNA expression at 300 nM by RT-qPCR analysis; type: functional, cell-based; summary of the method: as §1
# Daoy [22] = experiment: Induction of senescence in human Daoy cells assessed as increase in beta-galactosidase level at 75 to 300 nM measured after 7 days by staining based analysis; type: functional, cell-based; settings: dose 75-300 nM, time 7.0 day
# Summary of the method: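 Daoy cells treated with 75 or 300 nM drug or DMSO. Senescence-associated β-galactosidase staining performed after 7 days. Positive cells counted per high power field.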
# Daoy [23] = experiment: Antitumor activity against human Daoy cells xenografted in athymic nude mice assessed as inhibition of proliferation at 50 mg/kg, ip measured after 5 days by Ki67 staining based analysis; type: functional, organism-based; settings: time 5.0 day; summary of the method: as §3
# D425 Med = experiment: Inhibition of colony formation in human D425 Med cells at 100 to 300 nM incubated for 8 to 11 days by NBT staining based methyl cellulose colony growth assay; type: functional, cell-based; settings: dose 100-300 nM, time 8-11 day
# Summary of the method: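 500 cells/well suspended in DMEM with methyl cellulose (1.3% final) containing 150 or 300 nM drug or DMSO, plated in triplicate. Colonies formed over 8–11 days, then stained with NBT (1 mg/ml) for 24 h at 37 °C. Colonies of ≥50 cells counted.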
# [24] = target: Bromodomain-containing protein 4 (Homo sapiens) (UniProt O60885); settings: Daoy, dose 300.0 nM
# D458 Med [25] = experiment: Induction of cell cycle arrest in human D458 Med cells assessed as S phase cells at 300 nM incubated for 48 hrs by flow cytometry analysis (reference value: 43.54 +/- 3.48%); type: functional
compound,measurement,setting,value
Cc1sc2c(c1C)C(c1ccc(Cl)cc1)=N[C@@H](CC(=O)OC(C)(C)C)c1nnc(C)n1-2,Activity,Daoy [1],Active
same,inhibition,[2],Active
same,Activity,Daoy [3],Active
same,inhibition,[4],Active
same,Activity,D458 Med [5],Active
same,inhibition,Daoy [6],Active
same,Activity,Daoy [7],Dose-Dependent Effect
same,Activity,Daoy [8],Active
same,Activity,Daoy [9],79.416%
same,Activity,Daoy [10],Active
same,inhibition,[11],Active
same,Activity,Daoy [12],Active
same,Activity,Medulloblastoma cell,13.5
same,inhibition,[13],Active
same,inhibition,[14],Active
same,inhibition,[15],Active
same,inhibition,Daoy [16],Active
same,inhibition,[17],Dose-Dependent Effect
same,inhibition,[18],Active
same,Activity,Daoy [19],16.813%
same,inhibition,[20],Active
same,Activity,Daoy [21],Active
same,Activity,Daoy [22],Active
same,Activity,Daoy [23],Active
same,inhibition,D425 Med,Active
same,inhibition,[24],Active
same,Activity,D458 Med [25],26.58%
